# Reference: ChEMBL document CHEMBL1255336, “Single-dose safety and pharmacokinetics of ST-246, a novel orthopoxvirus egress inhibitor” (Antimicrob Agents Chemother, 2008)
# Key:
# Homo sapiens [1] = assay: Median half life in fasting healthy human at 1000 mg, po administered as single dose measured after 48 hrs; assay type: ADME, organism-based; conditions: in vivo
# [2] = AUClast in fasting healthy human at 2000 mg, po administered as single dose measured after 48 hrs; assay type: ADME, organism-based; set-up: time < 48 hr, dose 2000 mg, route oral; conditions: plasma
# In short: (§1)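 Randomised placebo-controlled single oral dose in healthy subjects (8 active, 2 placebo per group); groups 1–3 fasting, group 4 nonfasting. Plasma sampled predose to 48 h (groups 1–3) or 72 h (group 4), centrifuged 4°C, stored –70°C. LC-MS/MS with analog internal standard. Noncompartmental analysis on actual times; Cmax observed; AUC by trapezoid rule, extrapolated with kel; CL = dose/AUC0-∞.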
# [3] = Apparent Cmax in nonfasting healthy human at 1000 mg, po administered as single dose measured after 72 hrs; assay type: ADME, organism-based; set-up: dose 1000 mg, route oral; conditions: in vivo; in short: as §1
# [4] = Terminal half life in fasting healthy human at 2000 mg, po administered as single dose measured after 48 hrs; assay type: ADME, organism-based; conditions: in vivo
# In short: (§2)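 Healthy volunteers, 8 per group on active drug (2 placebo), single fasting oral dose. Venous plasma drawn predose and 0.5–12, 24, 48 h postdose, kept at –70°C, assayed by validated LC-MS/MS with analog internal standard. Noncompartmental analysis on actual times; Tmax observed directly; kel by log-linear regression of ≥3 terminal points; CL = dose/AUC0-∞. Median values.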
# [5] = Terminal half life in nonfasting healthy human at 1000 mg, po administered as single dose measured after 72 hrs; assay type: ADME, organism-based; conditions: in vivo
# In short: (§3)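 Healthy volunteers (8 active, 2 placebo) given a single 1,000 mg oral dose in the fed state. Plasma sampled predose, at 0.5–12 h, 24, 48 and 72 h postdose and analysed by validated LC-MS/MS. Noncompartmental analysis on actual sampling times. Tmax observed directly; t1/2 from kel fitted to ≥3 terminal log-linear points. Median values.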
# [6] = Tmax in fasting healthy human at 1000 mg, po administered as single dose measured after 48 hrs; assay type: ADME, organism-based; conditions: in vivo
# [7] = Tmax in fasting healthy human at 2000 mg, po administered as single dose measured after 48 hrs; assay type: ADME, organism-based; conditions: in vivo; in short: as §2
# [8] = Plasma clearance in nonfasting healthy human at 1000 mg, po administered as single dose measured after 72 hrs; assay type: ADME, organism-based; in short: as §1
# [9] = Terminal half life in fasting healthy human at 500 mg, po administered as single dose measured after 48 hrs; assay type: ADME, organism-based; conditions: in vivo; in short: as §2
# [10] = AUC(0 to infinity) in fasting healthy human at 500 mg, po administered as single dose measured after 48 hrs; assay type: ADME, organism-based; set-up: dose 500 mg, route oral, time infinity; conditions: plasma; in short: as §1
# [11] = AUClast in nonfasting healthy human at 1000 mg, po administered as single dose measured after 72 hrs; assay type: ADME, organism-based; set-up: time < 72 hr, dose 1000 mg, route oral; conditions: plasma; in short: as §1
# [12] = AUClast in fasting healthy human at 1000 mg, po administered as single dose measured after 48 hrs; assay type: ADME, organism-based; set-up: dose 1000 mg, time < 48 hr, route oral; conditions: plasma; in short: as §1
# [13] = AUClast in fasting healthy human at 500 mg, po administered as single dose measured after 48 hrs; assay type: ADME, organism-based; set-up: dose 500 mg, time < 48 hr, route oral; conditions: plasma; in short: as §1
# [14] = Plasma clearance in fasting healthy human at 1000 mg, po administered as single dose measured after 48 hrs; assay type: ADME, organism-based; in short: as §1
# Homo sapiens [15] = assay: Toxicity in healthy human assessed as adverse events at 1000 mg, po administered as single dose measured after 72 hrs; assay type: organism-based; conditions: in vivo
# In short: (§4)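 Randomized, placebo-controlled single oral dose in healthy adults, groups of 10 (8 drug, 2 placebo), dose escalated after safety review. Fasting groups got 500, 1,000 or 2,000 mg; one group got 1,000 mg fed. Treatment-emergent adverse events, vital signs, hematology, chemistries, urinalysis and ECG were recorded through day 1 and follow-up at weeks 1 and 4. Drug relation was judged blinded.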
# [16] = Apparent oral clearance in nonfasting healthy human at 1000 mg, po administered as single dose measured after 72 hrs; assay type: ADME, organism-based; conditions: in vivo; in short: as §1
# Homo sapiens [17] = assay: Toxicity in fasting healthy human assessed as neutropenia at 1000 mg, po administered as single dose measured after 48 hrs; assay type: organism-based; conditions: in vivo; in short: as §4
# [18] = Apparent oral clearance in fasting healthy human at 1000 mg, po administered as single dose measured after 48 hrs; assay type: ADME, organism-based; conditions: in vivo; in short: as §1
# Homo sapiens [19] = assay: Toxicity in fasting healthy human assessed as adverse events at 500 mg, po administered as single dose measured after 48 hrs; assay type: organism-based; conditions: in vivo
# In short: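 Healthy subjects given single oral dose, 8 active and 2 placebo per group. Safety covered adverse events, vital signs, ECG (day 1 and week 4), hematology, chemistries, urinalysis before and after dosing. Follow-up visits at week 1 and week 4. Cohort safety was reviewed before the next dose group.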
# [20] = Tmax in nonfasting healthy human at 1000 mg, po administered as single dose measured after 72 hrs; assay type: ADME, organism-based; conditions: in vivo; in short: as §3
# Homo sapiens [21] = assay: Toxicity in fasting healthy human assessed as feeling abnormal at 500 mg, po administered as single dose measured after 48 hrs; assay type: organism-based; conditions: in vivo; in short: as §4
# [22] = Apparent oral clearance in fasting healthy human at 2000 mg, po administered as single dose measured after 48 hrs; assay type: ADME, organism-based; conditions: in vivo; in short: as §2
# [23] = Plasma clearance in fasting healthy human at 500 mg, po administered as single dose measured after 48 hrs; assay type: ADME, organism-based; in short: as §1
# [24] = AUC(0 to infinity) in nonfasting healthy human at 1000 mg, po administered as single dose measured after 72 hrs; assay type: ADME, organism-based; set-up: dose 1000 mg, time infinity, route oral; conditions: plasma; in short: as §1
# [25] = AUC(0 to infinity) in fasting healthy human at 1000 mg, po administered as single dose measured after 48 hrs; assay type: ADME, organism-based; set-up: dose 1000 mg, time infinity, route oral; conditions: plasma; in short: as §1
# [26] = Cmax in fasting healthy human at 2000 mg, po administered as single dose measured after 48 hrs; assay type: ADME, organism-based; set-up: dose 2000 mg, route oral; conditions: in vivo; in short: as §1
# [27] = Cmax in nonfasting healthy human at 1000 mg, po administered as single dose measured after 72 hrs; assay type: ADME, organism-based; set-up: dose 1000 mg, route oral; conditions: in vivo; in short: as §1
# Homo sapiens [28] = assay: Toxicity in fasting healthy human assessed as back pain at 500 mg, po administered as single dose measured after 48 hrs; assay type: organism-based; conditions: in vivo; in short: as §4
# [29] = Median half life in fasting healthy human at 2000 mg, po administered as single dose measured after 48 hrs; assay type: ADME, organism-based; conditions: in vivo; in short: as §2
# [30] = Apparent oral clearance in fasting healthy human at 500 mg, po administered as single dose measured after 48 hrs; assay type: ADME, organism-based; conditions: in vivo; in short: as §1
# [31] = Tmax in fasting healthy human at 500 mg, po administered as single dose measured after 48 hrs; assay type: ADME, organism-based; conditions: in vivo; in short: as §2
# [32] = Terminal half life in fasting healthy human at 1000 mg, po administered as single dose measured after 48 hrs; assay type: ADME, organism-based; conditions: in vivo; in short: as §2
# Homo sapiens [33] = assay: Toxicity in fasting healthy human assessed as headache at 500 mg, po administered as single dose measured after 48 hrs; assay type: organism-based; conditions: in vivo; in short: as §4
# [34] = Plasma clearance in fasting healthy human at 2000 mg, po administered as single dose measured after 48 hrs; assay type: ADME, organism-based; in short: as §1
# [35] = Cmax in fasting healthy human at 500 mg, po administered as single dose measured after 48 hrs; assay type: ADME, organism-based; set-up: dose 500 mg, route oral; conditions: in vivo; in short: as §1
# Homo sapiens [36] = assay: Toxicity in fasting healthy human assessed as constipation at 1000 mg, po administered as single dose measured after 48 hrs; assay type: organism-based; conditions: in vivo; in short: as §4
# Homo sapiens [37] = assay: Toxicity in fasting healthy human assessed as adverse events at 1000 mg, po administered as single dose measured after 48 hrs; assay type: organism-based; conditions: in vivo; in short: as §4
# [38] = AUC(0 to infinity) in fasting healthy human at 2000 mg, po administered as single dose measured after 48 hrs; assay type: ADME, organism-based; set-up: dose 2000 mg, time infinity, route oral; conditions: plasma; in short: as §1
# Homo sapiens [39] = assay: Toxicity in healthy human assessed as headache at 1000 mg, po administered as single dose measured after 72 hrs; assay type: organism-based; conditions: in vivo; in short: as §4
# [40] = Median half life in fasting healthy human at 500 mg, po administered as single dose measured after 48 hrs; assay type: ADME, organism-based; conditions: in vivo; in short: as §2
# [41] = Cmax in fasting healthy human at 1000 mg, po administered as single dose measured after 48 hrs; assay type: ADME, organism-based; set-up: dose 1000 mg, route oral; conditions: in vivo; in short: as §1
structure (smiles),measurement,setting,value
O=C(NN1C(=O)[C@@H]2[C@@H]3C=C[C@@H]([C@H]4C[C@@H]34)[C@@H]2C1=O)c1ccc(C(F)(F)F)cc1 [TECOVIRIMAT],t1/2,Homo sapiens [1],19.8 h
same,AUC(0-t) at 48 h,[2],24500 ng·h/mL
same,Cmax,[3],3120 ng/mL
same,half-life,[4],22 h
same,half-life,[5],17 h
same,Tmax,[6],3 h
same,Tmax,[7],3 h
same,CL/F,[8],513 mL/min
same,half-life,[9],26 h
same,AUC(0-inf),[10],9810 ng·h/mL
same,AUC(0-t) at 72 h,[11],34100 ng·h/mL
same,AUC(0-t) at 48 h,[12],21100 ng·h/mL
same,AUC(0-t) at 48 h,[13],9880 ng·h/mL
same,CL/F,[14],838 mL/min
same,Activity,Homo sapiens [15],12.5%
same,CL/F,[16],500 mL/min
same,Activity,Homo sapiens [17],12.5%
same,CL/F,[18],817 mL/min
same,Activity,Homo sapiens [19],25%
same,Tmax,[20],5 h
same,Activity,Homo sapiens [21],12.5%
same,CL/F,[22],1320 mL/min
same,CL/F,[23],860 mL/min
same,AUC(0-inf),[24],35900 ng·h/mL
same,AUC(0-inf),[25],24900 ng·h/mL
same,Cmax,[26],2550 ng/mL
same,Cmax,[27],2930 ng/mL
same,Activity,Homo sapiens [28],12.5%
same,half-life,[29],18.9 h
same,CL/F,[30],883 mL/min
same,Tmax,[31],2 h
same,half-life,[32],40 h
same,Activity,Homo sapiens [33],12.5%
same,CL/F,[34],1290 mL/min
same,Cmax,[35],934 ng/mL
same,Activity,Homo sapiens [36],12.5%
same,Activity,Homo sapiens [37],12.5%
same,AUC(0-inf),[38],25700 ng·h/mL
same,Activity,Homo sapiens [39],12.5%
same,half-life,[40],20.9 h
same,Cmax,[41],1810 ng/mL
